ChEMBL document CHEMBL2321820, “Discovery of HSD-621 as a Potential Agent for the Treatment of Type 2 Diabetes” (ACS Med Chem Lett, 2013)
pIC50: −log10 of the molar value.

Assays:
[1] = Volume of distribution at steady state in C57B6 mouse at 2 mg/kg, iv; type: ADME, organism-based; design: dose 2 mg/kg, route intravenous; settings: in vivo, read-out: Vdss
Procedure, shortened: (§1)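 Male C57B6 mice. IV dose of 2 mg/kg in 50% DMSO/50% PEG200. Oral dose of 10 mg/kg in 2% Tween/0.5% methyl cellulose in water. Values are PK parameters from the iv and po arms.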

[2] = Tmax in Sprague-Dawley rat at 10 mg/kg, po; type: ADME, organism-based; design: dose 10 mg/kg, route oral; settings: in vivo
Procedure, shortened: (§2)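 SD rats received 2 mg/kg iv in 50% DMSO/50% PEG200, or 10 mg/kg po in 2% Tween/0.5% methyl cellulose in water. PK parameters come from each route.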

[3] = Volume of distribution at steady state in Sprague-Dawley rat at 2 mg/kg, iv; type: ADME, organism-based; design: dose 2 mg/kg, route intravenous; settings: in vivo, read-out: Vdss
Procedure, shortened: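 Sprague-Dawley rats given a single iv dose of 2 mg/kg in 50% DMSO/50% PEG200. A separate oral arm received 10 mg/kg in 2% Tween/0.5% methyl cellulose in water.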

[4] = AUC in Beagle dog at 5 mg/kg, po; settings: plasma
[5] = Oral bioavailability in Sprague-Dawley rat at 10 mg/kg; type: ADME, organism-based; settings: in vivo; procedure, shortened: as §2
[6] = biological target: Voltage-gated inwardly rectifying potassium channel KCNH2 (Homo sapiens, UniProt Q12809); test: Activity at human ERG at 33 uM
Mus musculus [7] = species on record: Mus musculus; test: Antidiabetic activity in C57B6 DIO mouse assessed as reduction in fasting glucose level at 0.3 mg/g of food after 31 days by HPLC analysis relative to untreated control; type: functional; design: scale not given: the % may be the effect or the level left
Procedure, shortened: (§3)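 Male C57B6 mice, 5.5–7 months old, kept on a 35.5% fat diet for 4 months. Compound was mixed into food at 0.3 mg drug/g food for 31 days. Controls received diet 12492. Glucose and insulin were measured fed and fasting.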

[8] = Half life in mouse liver microsomes; type: ADME, Microsome
[9] = Oral bioavailability in C57B6 mouse at 10 mg/kg; type: ADME, organism-based; settings: in vivo; procedure, shortened: as §1
[10] = biological target: 11-beta-hydroxysteroid dehydrogenase 1 (Homo sapiens, UniProt P28845); test: Inhibition of human 11beta-HSD1 expressed in CHO cells using cortisone as substrate incubated for 30 mins prior to substrate addition measured after 120 mins by chemiluminescence assay
[11] = Half life in Sprague-Dawley rat at 10 mg/kg, po; type: ADME, organism-based; design: dose 10 mg/kg, route oral; settings: in vivo; procedure, shortened: as §2
[12] = Half life in rat liver microsomes; type: ADME, Microsome
Mus musculus [13] = species on record: Mus musculus; test: Toxicity in C57B6 DIO mouse assessed as elevation of aspartate aminotransferase at 0.3 mg/g of food after 31 days; type: organism-based; settings: in vivo, po, 744 h
[14] = biological target: T1, Peroxisome proliferator-activated receptor alpha (Homo sapiens, UniProt Q07869); test: Inhibition of PPARalpha (unknown origin)
T1 sequence (Q07869 whole entry): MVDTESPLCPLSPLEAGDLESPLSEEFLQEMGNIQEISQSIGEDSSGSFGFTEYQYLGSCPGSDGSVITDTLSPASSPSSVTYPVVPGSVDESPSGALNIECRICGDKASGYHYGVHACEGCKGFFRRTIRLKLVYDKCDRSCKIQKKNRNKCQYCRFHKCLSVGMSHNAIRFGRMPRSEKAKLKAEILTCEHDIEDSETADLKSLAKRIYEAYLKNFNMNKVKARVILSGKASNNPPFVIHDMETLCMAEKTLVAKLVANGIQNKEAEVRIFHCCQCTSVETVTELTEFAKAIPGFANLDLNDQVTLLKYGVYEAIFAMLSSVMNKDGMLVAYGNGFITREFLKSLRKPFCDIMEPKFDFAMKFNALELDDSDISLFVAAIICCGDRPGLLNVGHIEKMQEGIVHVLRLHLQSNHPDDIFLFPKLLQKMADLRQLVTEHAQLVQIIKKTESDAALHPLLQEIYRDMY

[15] = AUC in Sprague-Dawley rat at 10 mg/kg, po; type: ADME, organism-based; design: dose 10 mg/kg, route oral; settings: plasma; procedure, shortened: as §2
Mus musculus [16] = species on record: Mus musculus; test: Toxicity in C57B6 DIO mouse assessed as body weight change at 0.3 mg/g of food after 31 days relative to untreated control; type: organism-based; settings: in vivo, po, 744 h
[17] = AUC in C57B6 mouse at 10 mg/kg, po; type: ADME, organism-based; design: dose 10 mg/kg, route oral; settings: plasma; procedure, shortened: as §1
[18] = AUC in C57B6 mouse at 2 mg/kg, iv; type: ADME, organism-based; design: dose 2 mg/kg, route intravenous; settings: plasma; procedure, shortened: as §1
[19] = Cmax in C57B6 mouse at 10 mg/kg, po; type: ADME, organism-based; design: dose 10 mg/kg, route oral; settings: in vivo; procedure, shortened: as §1
[20] = Clearance in C57B6 mouse at 2 mg/kg, iv; type: ADME, organism-based; design: dose 2 mg/kg, route intravenous; settings: in vivo; procedure, shortened: as §1
[21] = Half life in C57B6 mouse at 2 mg/kg, iv; type: ADME, organism-based; design: dose 2 mg/kg, route intravenous; settings: in vivo; procedure, shortened: as §1
[22] = Tmax in Beagle dog at 5 mg/kg, po; settings: in vivo
[23] = Volume of distribution at steady state in Beagle dog at 2 mg/kg, iv; type: ADME, organism-based, Canis lupus familiaris; design: dose 2 mg/kg, route intravenous; settings: in vivo, read-out: Vdss
Procedure, shortened: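 Male dogs were given 2 mg/kg intravenously in 50% DMSO/50% PEG200.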

[24] = biological target: T2, Peroxisome proliferator-activated receptor gamma (Homo sapiens, UniProt P37231); test: Inhibition of PPARgamma (unknown origin)
T2 sequence (P37231 whole entry): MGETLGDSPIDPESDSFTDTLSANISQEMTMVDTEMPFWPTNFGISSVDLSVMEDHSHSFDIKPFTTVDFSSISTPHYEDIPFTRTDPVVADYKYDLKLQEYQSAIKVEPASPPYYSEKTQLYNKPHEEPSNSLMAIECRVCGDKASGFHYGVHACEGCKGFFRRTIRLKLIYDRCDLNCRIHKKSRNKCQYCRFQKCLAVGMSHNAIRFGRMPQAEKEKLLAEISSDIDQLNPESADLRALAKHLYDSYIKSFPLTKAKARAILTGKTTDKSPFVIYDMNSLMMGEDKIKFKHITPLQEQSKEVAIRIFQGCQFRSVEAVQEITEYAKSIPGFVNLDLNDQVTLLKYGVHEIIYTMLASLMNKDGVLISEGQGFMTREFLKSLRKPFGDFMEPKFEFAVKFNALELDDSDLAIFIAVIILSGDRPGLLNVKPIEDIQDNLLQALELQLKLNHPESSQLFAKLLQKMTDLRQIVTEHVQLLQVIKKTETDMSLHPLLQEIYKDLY

Salmonella typhimurium = test: Genotoxicity in Salmonella typhimurium by Ames test; type: toxicity, organism-based; settings: salmonella enterica subsp. enterica serovar typhimurium
[25] = Cmax in Sprague-Dawley rat at 10 mg/kg, po; type: ADME, organism-based; design: dose 10 mg/kg, route oral; settings: in vivo; procedure, shortened: as §2
[26] = biological target: 11-beta-hydroxysteroid dehydrogenase 1 (Mus musculus, UniProt P50172); test: Inhibition of mouse 11beta-HSD1 expressed in CHO cells […] incubated for 30 mins prior to substrate addition measured after 120 mins by chemiluminescence assay; type: cell-based
Procedure, shortened: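 Cell-based assay run in duplicate. Compounds were tested as 11-point 2-fold dilutions, and IC50 was derived. Lower assay threshold was 10 nM.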

[27] = AUC in Sprague-Dawley rat at 2 mg/kg, iv; type: ADME, organism-based; design: dose 2 mg/kg, route intravenous; settings: plasma; procedure, shortened: as §2
Mus musculus [28] = species on record: Mus musculus; test: Antidiabetic activity in C57B6 DIO mouse assessed as reduction in fed insulin level at 0.3 mg/g of food after 31 days by HPLC analysis relative to untreated control; type: functional; design: scale not given: the % may be the effect or the level left; procedure, shortened: as §3
Mus musculus [29] = species on record: Mus musculus; test: Antidiabetic activity in C57B6 DIO mouse assessed as reduction in fasting insulin level at 0.3 mg/g of food after 31 days by HPLC analysis relative to untreated control; type: functional; design: scale not given: the % may be the effect or the level left; procedure, shortened: as §3

Sequence of 11-beta-hydroxysteroid dehydrogenase 1 (Mus musculus, UniProt P50172) (P50172 whole entry): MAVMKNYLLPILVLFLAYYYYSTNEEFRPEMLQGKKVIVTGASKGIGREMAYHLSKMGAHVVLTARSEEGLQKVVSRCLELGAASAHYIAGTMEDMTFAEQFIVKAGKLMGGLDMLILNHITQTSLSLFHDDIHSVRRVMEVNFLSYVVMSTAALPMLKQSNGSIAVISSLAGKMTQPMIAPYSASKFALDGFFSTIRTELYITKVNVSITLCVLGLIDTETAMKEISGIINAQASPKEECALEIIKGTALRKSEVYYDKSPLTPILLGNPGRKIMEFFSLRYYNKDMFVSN
Sequence of 11-beta-hydroxysteroid dehydrogenase 1 (Homo sapiens, UniProt P28845) (P28845 whole entry): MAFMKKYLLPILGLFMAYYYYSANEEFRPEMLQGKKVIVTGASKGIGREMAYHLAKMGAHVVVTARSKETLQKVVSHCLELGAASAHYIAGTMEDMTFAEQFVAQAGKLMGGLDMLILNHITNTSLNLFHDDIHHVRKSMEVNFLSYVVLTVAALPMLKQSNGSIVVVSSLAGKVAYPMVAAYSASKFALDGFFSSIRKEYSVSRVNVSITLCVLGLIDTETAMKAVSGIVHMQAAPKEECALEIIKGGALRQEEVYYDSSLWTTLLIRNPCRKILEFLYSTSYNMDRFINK
Sequence of Voltage-gated inwardly rectifying potassium channel KCNH2 (Q12809 whole entry): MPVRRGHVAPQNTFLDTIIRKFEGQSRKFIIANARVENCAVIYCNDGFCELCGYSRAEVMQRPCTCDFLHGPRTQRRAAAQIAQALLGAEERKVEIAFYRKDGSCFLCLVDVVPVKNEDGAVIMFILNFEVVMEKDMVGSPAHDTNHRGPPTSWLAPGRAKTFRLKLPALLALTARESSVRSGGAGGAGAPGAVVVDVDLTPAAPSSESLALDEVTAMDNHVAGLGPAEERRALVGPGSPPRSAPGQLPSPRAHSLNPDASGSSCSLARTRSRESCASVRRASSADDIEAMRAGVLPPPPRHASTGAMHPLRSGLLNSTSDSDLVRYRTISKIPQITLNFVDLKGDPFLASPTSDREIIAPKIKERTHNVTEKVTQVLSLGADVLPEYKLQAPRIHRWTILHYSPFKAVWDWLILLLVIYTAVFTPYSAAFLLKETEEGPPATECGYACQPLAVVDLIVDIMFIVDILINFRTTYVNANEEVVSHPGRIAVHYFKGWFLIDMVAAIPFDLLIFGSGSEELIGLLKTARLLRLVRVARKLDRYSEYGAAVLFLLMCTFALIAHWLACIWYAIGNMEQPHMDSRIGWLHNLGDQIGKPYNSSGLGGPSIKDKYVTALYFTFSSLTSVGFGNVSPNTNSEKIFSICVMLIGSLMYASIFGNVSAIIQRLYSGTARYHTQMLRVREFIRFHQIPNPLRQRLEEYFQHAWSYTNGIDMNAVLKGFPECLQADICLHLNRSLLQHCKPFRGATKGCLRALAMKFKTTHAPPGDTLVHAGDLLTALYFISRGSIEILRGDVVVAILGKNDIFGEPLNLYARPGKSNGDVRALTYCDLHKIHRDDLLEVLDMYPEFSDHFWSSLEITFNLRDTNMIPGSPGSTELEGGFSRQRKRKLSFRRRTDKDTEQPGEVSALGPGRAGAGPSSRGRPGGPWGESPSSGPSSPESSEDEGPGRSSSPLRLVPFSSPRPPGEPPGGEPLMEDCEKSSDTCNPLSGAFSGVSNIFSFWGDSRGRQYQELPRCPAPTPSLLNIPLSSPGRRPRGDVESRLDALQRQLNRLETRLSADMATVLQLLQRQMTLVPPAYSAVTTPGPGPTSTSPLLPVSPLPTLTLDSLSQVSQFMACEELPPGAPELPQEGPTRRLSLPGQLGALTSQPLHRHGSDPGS

C[C@@H]1CN(c2ccc(F)cc2C(F)(F)F)CCN1S(=O)(=O)c1ccc([C@@](O)(C(N)=O)C(F)(F)F)s1 showed a Vd [1] of 4.2 L/kg, a Tmax [2] of 1.8 h and a Vd [3] of 3.8 L/kg. The AUC [4] was 43500 ng·h/mL, the bioavailability [5] was 61% and the Activity [6] was “Not Active”. For the same compound, the Activity (Mus musculus [7]) was 15%, the half-life [8] was greater than 0.5 h and the bioavailability [9] was 67%. For the same compound, the pIC50 [10] was 8.00, the half-life [11] was 3.3 h and the half-life [12] was greater than 0.5 h. The Activity (Mus musculus [13]) was “Non-toxic”, the pIC50 [14] was less than 4.00 and the AUC [15] was 6540 ng·h/mL. For the same compound, the Activity (Mus musculus [16]) was “Non-toxic”, the AUC [17] was 11700 ng·h/mL and the AUC [18] was 3600 ng·h/mL. The Cmax [19] was 987 ng/mL, the clearance [20] was 9 mL/min/kg and the half-life [21] was 6.1 h. The Tmax [22] was 2.8 h, the Vd [23] was 1.8 L/kg and the pIC50 [24] was less than 4.00. The Activity (Salmonella typhimurium) was “Non-toxic”, the Cmax [25] was 656 ng/mL and the pIC50 [26] was 8.00. The AUC [27] was 4310 ng·h/mL, the Activity (Mus musculus [28]) was 44% and the Activity (Mus musculus [29]) was 33%.
